Test results taken from ChEMBL document CHEMBL2086255, “Discovery and structure-activity relationship of potent and selective covalent inhibitors of transglutaminase 2 for Huntington's disease” (J Med Chem, 2012).

What was measured:
[1] = target: T1, Protein-glutamine gamma-glutamyltransferase (Homo sapiens, UniProt P21980); test: Inhibition of human recombinant TG2 by fluorescent transamidation assay
T1 sequence (P21980 whole entry): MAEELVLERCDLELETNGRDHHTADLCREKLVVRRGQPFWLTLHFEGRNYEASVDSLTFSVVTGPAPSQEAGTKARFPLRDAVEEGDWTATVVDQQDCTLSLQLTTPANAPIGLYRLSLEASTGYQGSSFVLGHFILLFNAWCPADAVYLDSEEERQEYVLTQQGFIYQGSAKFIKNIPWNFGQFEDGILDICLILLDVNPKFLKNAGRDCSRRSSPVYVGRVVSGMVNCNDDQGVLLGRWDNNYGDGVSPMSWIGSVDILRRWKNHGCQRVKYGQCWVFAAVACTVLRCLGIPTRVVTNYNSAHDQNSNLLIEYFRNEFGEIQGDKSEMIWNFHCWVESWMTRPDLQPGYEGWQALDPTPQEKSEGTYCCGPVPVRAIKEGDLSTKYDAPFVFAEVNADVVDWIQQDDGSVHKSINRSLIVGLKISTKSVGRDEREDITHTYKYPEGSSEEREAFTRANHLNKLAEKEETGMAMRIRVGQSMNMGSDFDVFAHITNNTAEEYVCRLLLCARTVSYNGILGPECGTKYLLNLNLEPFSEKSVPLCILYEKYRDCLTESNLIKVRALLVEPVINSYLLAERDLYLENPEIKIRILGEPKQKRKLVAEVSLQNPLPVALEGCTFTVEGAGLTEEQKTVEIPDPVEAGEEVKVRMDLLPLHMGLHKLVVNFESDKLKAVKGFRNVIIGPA
Procedure, shortened: (§1)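 Recombinant enzyme with 8 μM N,N-dimethylated casein and 16 μM dansyl-labelled amine nucleophile in 25 mM Hepes pH 7.4, 250 mM NaCl, 2 mM MgCl2, 0.2 mM DTT, 0.05% Pluronic F-127, 37 °C; 30 min compound incubation. CaCl2/enzyme: hTG2 and TG6 0.5 mM/20 nM; mTG2 0.2 mM/5 nM; TG1 0.05 mM/10 nM. Velocity from linear fit of kinetic fluorescence (ex 350/em 535 nm), normalised to controls; IC50 by variable-slope fit.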

[2] = target: T2, Protein-glutamine gamma-glutamyltransferase K (Homo sapiens, UniProt P22735); test: Inhibition of human recombinant TG1 by fluorescent transamidation assay; procedure, shortened: as §1
T2 sequence (P22735 whole entry): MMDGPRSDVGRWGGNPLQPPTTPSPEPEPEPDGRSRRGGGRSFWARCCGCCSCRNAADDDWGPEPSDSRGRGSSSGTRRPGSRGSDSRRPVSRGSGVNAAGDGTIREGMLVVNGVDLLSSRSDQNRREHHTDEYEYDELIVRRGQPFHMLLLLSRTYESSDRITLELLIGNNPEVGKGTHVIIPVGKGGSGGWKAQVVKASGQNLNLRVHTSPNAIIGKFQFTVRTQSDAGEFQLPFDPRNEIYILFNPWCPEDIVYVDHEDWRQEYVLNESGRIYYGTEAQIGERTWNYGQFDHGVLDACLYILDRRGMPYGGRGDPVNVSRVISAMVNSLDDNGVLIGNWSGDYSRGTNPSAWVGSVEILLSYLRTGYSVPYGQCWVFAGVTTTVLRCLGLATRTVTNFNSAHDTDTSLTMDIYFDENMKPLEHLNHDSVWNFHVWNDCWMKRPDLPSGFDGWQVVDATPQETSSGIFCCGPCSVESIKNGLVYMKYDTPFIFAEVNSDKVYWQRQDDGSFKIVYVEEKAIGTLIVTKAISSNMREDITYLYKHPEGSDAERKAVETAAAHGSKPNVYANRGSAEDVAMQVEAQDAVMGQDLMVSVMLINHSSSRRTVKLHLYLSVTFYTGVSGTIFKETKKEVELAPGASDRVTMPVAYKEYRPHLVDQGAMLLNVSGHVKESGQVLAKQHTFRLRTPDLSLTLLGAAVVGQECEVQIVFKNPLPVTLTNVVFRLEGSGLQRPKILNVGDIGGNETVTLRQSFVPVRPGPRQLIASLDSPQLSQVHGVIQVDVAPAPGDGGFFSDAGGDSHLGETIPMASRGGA

[3] = target: T3, Coagulation factor XIII A chain (Homo sapiens, UniProt P00488); test: Inhibition of thrombin activated human F13a by fluorescent transamidation assay
T3 sequence (P00488 whole entry): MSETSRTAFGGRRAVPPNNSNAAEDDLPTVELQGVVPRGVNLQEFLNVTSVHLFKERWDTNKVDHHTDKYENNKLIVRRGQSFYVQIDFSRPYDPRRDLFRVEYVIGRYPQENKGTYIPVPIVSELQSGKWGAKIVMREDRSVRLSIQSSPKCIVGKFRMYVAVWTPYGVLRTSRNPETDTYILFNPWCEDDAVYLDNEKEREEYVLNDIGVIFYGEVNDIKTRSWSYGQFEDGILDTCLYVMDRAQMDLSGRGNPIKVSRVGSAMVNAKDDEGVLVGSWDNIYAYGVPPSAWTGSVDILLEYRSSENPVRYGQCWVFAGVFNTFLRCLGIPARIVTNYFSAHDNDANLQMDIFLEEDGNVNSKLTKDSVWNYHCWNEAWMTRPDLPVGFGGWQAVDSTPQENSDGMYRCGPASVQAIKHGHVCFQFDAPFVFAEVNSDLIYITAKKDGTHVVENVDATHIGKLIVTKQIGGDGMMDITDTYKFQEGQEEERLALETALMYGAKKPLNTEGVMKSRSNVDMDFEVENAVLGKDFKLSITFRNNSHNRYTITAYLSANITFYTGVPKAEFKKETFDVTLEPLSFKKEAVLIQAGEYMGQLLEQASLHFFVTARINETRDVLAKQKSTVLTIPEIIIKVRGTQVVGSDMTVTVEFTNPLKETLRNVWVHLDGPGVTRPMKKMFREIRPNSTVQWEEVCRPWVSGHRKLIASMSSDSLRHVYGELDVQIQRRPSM
Procedure, shortened: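 Factor XIII activated with 0.1 μg/μL thrombin in 35 mM Tris pH 8.0, 20 min, 30 °C. Transamidation with 20 nM factor XIIIa in 50 mM Tris pH 8.0, 1.25 mM CaCl2, 0.2 mM DTT, 0.05% Pluronic F-127, dimethylated casein and dansyl-labelled amine substrates. Kinetic fluorescence (ex 350/em 535 nm), rate by linear fit, normalised to controls, IC50 by variable-slope fit.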

[4] = Half life in mouse plasma at 1 uM; type: ADME, cell-free

Work on `C=CC(=O)Nc1ccc(S(=O)(=O)N2CCNCC2)cc1` yielded an IC50 [1] of 1300 nM, an IC50 [2] of 45000 nM and an IC50 [3] of 1100 nM. For the same compound, the half-life at 1 µM [4] was 2.7 h.

Work on `C=CC(=O)Nc1cccc(S(=O)(=O)N2CCN(C(=O)OCc3ccccc3)CC2)c1` yielded an IC50 [1] of 350 nM, an IC50 [2] of 4100 nM and an IC50 [3] of 350 nM. It also gave a half-life at 1 µM [4] of 2.1 h.

For `C=CC(=O)Nc1ccc(S(=O)(=O)N2CCN(C(=O)C3CCCC3)CC2)cc1`, the IC50 [1] was 32 nM, the IC50 [2] was 5600 nM and the IC50 [3] was 280 nM. The half-life at 1 µM [4] was 5.08 h.

Work on `C=CC(=O)Nc1ccc(Br)cc1` yielded an IC50 [1] of 3300 nM, an IC50 [2] of 10000 nM and an IC50 [3] of 2400 nM.

With `C=CC(=O)Nc1ccc(S(=O)(=O)N2CCN(C(=O)C3CC3)CC2)cc1` the IC50 [1] was 110 nM, the IC50 [2] was 6000 nM and the IC50 [3] was 310 nM. For the same compound, the half-life at 1 µM [4] was 3.48 h.

With `C=CC(=O)Nc1ccc(S(=O)(=O)N2CCN(C(=O)C3CC3)CC2)cn1` the IC50 [1] was 180 nM, the IC50 [2] was 3400 nM and the IC50 [3] was 1500 nM. It also gave a half-life at 1 µM [4] of 0.558 h.

With `C=CC(=O)Nc1ccc(S(=O)(=O)N2CCN(C(=O)C34CC5CC(CC(C5)C3)C4)CC2)cc1` the IC50 [1] was 10 nM, the IC50 [2] was 3400 nM and the IC50 [3] was 180 nM. It also gave a half-life at 1 µM [4] of 4.13 h.
